Molecules are shown by their SMILES. The source made the active and inactive calls. The calls are words filed in the database; no cut-off is given here.

The target in one experiment is T1, Caspase-3 (Homo sapiens) (UniProt P42574).
T1 sequence (whole entry): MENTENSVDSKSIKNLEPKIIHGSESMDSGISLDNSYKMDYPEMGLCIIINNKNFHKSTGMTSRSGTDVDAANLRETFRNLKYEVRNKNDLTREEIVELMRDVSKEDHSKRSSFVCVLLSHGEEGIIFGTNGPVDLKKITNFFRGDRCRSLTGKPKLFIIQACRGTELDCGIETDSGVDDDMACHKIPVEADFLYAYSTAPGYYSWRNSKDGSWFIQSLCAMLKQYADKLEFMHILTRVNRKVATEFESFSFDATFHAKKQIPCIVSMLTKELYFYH
Nature of the experiment: Inhibition of caspase 3.
`CC(C)[C@H](NC(=O)c1ccc2ccccc2c1)C(=O)N[C@@H](C)C(=O)N[C@H](CNCc1ccccc1O)CC(=O)O`: the outcome was inactive.

The subject of another experiment is HT-29. Nature of the experiment: Cytotoxicity against human HT-29 cells at <=200 uM after 24 hrs by MTT assay. Format: functional, cell-based. Summed up: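 HT29 colon cancer cells seeded at 1 × 10⁵ cells/well in RPMI 1640, adhered overnight at 37 °C, then exposed to various compound concentrations (up to 200 μM) for 24 h at 37 °C. MTT ([…] in RPMI 1640) added for 1 h at 37 °C; cells lysed, crystals dissolved in isopropanol, absorbance read at 570 nm.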
As for `CC(C)[C@H](NC(=O)c1ccc2ccccc2c1)C(=O)N[C@@H](C)C(=O)N[C@@H](CC(=O)O)CN(C)C1CCCCC1`, the Activity result was “Not toxic”. In the case of `CC(C)[C@H](NC(=O)c1ccc2ccccc2c1)C(=O)N[C@@H](C)C(=O)N[C@@H](CC(=O)O)CN(C)Cc1ccccc1`, the Activity entry is “Not toxic”. For the molecule `CC(C)[C@H](NC(=O)c1ccc2ccccc2c1)C(=O)N[C@@H](C)C(=O)N[C@H](CNCc1ccc2c(c1)OCO2)CC(=O)O`, the Activity entry was “Not toxic”. On to `CC(C)[C@H](NC(=O)c1ccc2ccccc2c1)C(=O)N[C@@H](C)C(=O)N[C@H](CNCc1ccccc1)CC(=O)O`, for which the Activity result is “Not toxic”. Turning to `COc1ccccc1CNC[C@H](CC(=O)O)NC(=O)[C@H](C)NC(=O)[C@@H](NC(=O)c1ccc2ccccc2c1)C(C)C`, the Activity entry was “Not toxic”. `CC(C)[C@H](NC(=O)c1ccc2ccccc2c1)C(=O)N[C@@H](C)C(=O)N[C@H](CCCc1ccccc1)CC(=O)O`: the Activity result is “Not toxic”. Take `CC(C)[C@H](NC(=O)c1ccc2ccccc2c1)C(=O)N[C@@H](C)C(=O)N[C@H](CNC1CCCCC1)CC(=O)O`: the Activity entry was “Not toxic”.

`CC(C)[C@H](NC(=O)c1ccc2ccccc2c1)C(=O)N[C@@H](C)C(=O)N[C@H](CNCc1ccccc1O)CC(=O)O`: the Activity result was “Not toxic”. Regarding `CC(C)[C@H](NC(=O)c1ccc2ccccc2c1)C(=O)N[C@@H](C)C(=O)N[C@H](CNCc1ccc(O)cc1)CC(=O)O`, the Activity result is “Not toxic”. Regarding `CC(C)[C@H](NC(=O)c1ccc2ccccc2c1)C(=O)N[C@@H](C)C(=O)N[C@H](CNCc1ccc(C(N)=O)cc1)CC(=O)O`, the Activity entry is “Not toxic”. Same read-out and setting: as for `CC(C)[C@H](NC(=O)c1ccc2ccccc2c1)C(=O)N[C@@H](C)C(=O)N[C@H](CNCc1ccccc1F)CC(=O)O`, the entry is “Not toxic”.

The values above are taken from ChEMBL document CHEMBL1157618, “Noncovalent tripeptidyl benzyl- and cyclohexyl-amine inhibitors of the cysteine protease caspase-1” (J Med Chem, 2010).
